Reference: ChEMBL document CHEMBL4052595, “Application of Residual Dipolar Couplings and Selective Quantitative NOE to Establish the Structures of Tetranortriterpenoids from Xylocarpus rumphii” (J Nat Prod, 2017)
The source made the active and inactive calls.

Legend:
Assay type in all cases: functional, cell-based
[1] = tested on: U-251; assay: Growth inhibition of human U251 cells at 10^-5 M incubated for 48 hrs by sulforhodamine B assay
Summary of the method: (§1)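 Tested at a single concentration of 1 × 10−5 M as part of the NCI59 cell-line one-dose screen.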

[2] = tested on: M14; assay: Growth inhibition of human M14 cells at 10^-5 M incubated for 48 hrs by sulforhodamine B assay
Summary of the method: (§2)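 Run in the NCI59 one-dose cell-line screen, with each compound tested at a single concentration of 1 × 10−5 M.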

[3] = tested on: PC-3; assay: Growth inhibition of human PC3 cells at 10^-5 M incubated for 48 hrs by sulforhodamine B assay; summary of the method: as §2
[4] = tested on: CAKI-1; assay: Growth inhibition of human Caki1 cells at 10^-5 M incubated for 48 hrs by sulforhodamine B assay; summary of the method: as §2
[5] = tested on: 786-0; assay: Growth inhibition of human 786-0 cells at 10^-5 M incubated for 48 hrs by sulforhodamine B assay; summary of the method: as §2
[6] = tested on: HCT-116; assay: Growth inhibition of human HCT116 cells at 10^-5 M incubated for 48 hrs by sulforhodamine B assay; summary of the method: as §2
[7] = tested on: UACC-257; assay: Growth inhibition of human UACC257 cells at 10^-5 M incubated for 48 hrs by sulforhodamine B assay; summary of the method: as §1
[8] = tested on: K562; assay: Growth inhibition of human K562 cells at 10^-5 M incubated for 48 hrs by sulforhodamine B assay; summary of the method: as §2
[9] = tested on: NCI-H522; assay: Growth inhibition of human NCI-H522 cells at 10^-5 M incubated for 48 hrs by sulforhodamine B assay; summary of the method: as §2
[10] = tested on: UACC-62; assay: Growth inhibition of human UACC62 cells at 10^-5 M incubated for 48 hrs by sulforhodamine B assay; summary of the method: as §1
[11] = tested on: SF-539; assay: Growth inhibition of human SF539 cells at 10^-5 M incubated for 48 hrs by sulforhodamine B assay; summary of the method: as §2
[12] = tested on: HL-60(TB); assay: Growth inhibition of human HL-60(TB) cells at 10^-5 M incubated for 48 hrs by sulforhodamine B assay
Summary of the method: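 Run in the NCI59 cell-line one-dose screen, with each compound tested at a single concentration of 1 × 10−5 M.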

[13] = tested on: HOP-92; assay: Growth inhibition of human HOP92 cells at 10^-5 M incubated for 48 hrs by sulforhodamine B assay; summary of the method: as §2
[14] = tested on: Hs-578T; assay: Growth inhibition of human Hs 578T cells at 10^-5 M incubated for 48 hrs by sulforhodamine B assay; summary of the method: as §2
[15] = tested on: COLO 205; assay: Growth inhibition of human COLO205 cells at 10^-5 M incubated for 48 hrs by sulforhodamine B assay; summary of the method: as §2
[16] = tested on: HOP-62; assay: Growth inhibition of human HOP62 cells at 10^-5 M incubated for 48 hrs by sulforhodamine B assay; summary of the method: as §2
[17] = tested on: SK-MEL-28; assay: Growth inhibition of human SK-MEL-28 cells at 10^-5 M incubated for 48 hrs by sulforhodamine B assay; summary of the method: as §2
[18] = tested on: T47D; assay: Growth inhibition of human T47D cells at 10^-5 M incubated for 48 hrs by sulforhodamine B assay; summary of the method: as §1
[19] = tested on: NCI-H322M; assay: Growth inhibition of human NCI-H322M cells at 10^-5 M incubated for 48 hrs by sulforhodamine B assay; summary of the method: as §2
[20] = tested on: NCI-H23; assay: Growth inhibition of human NCI-H23 cells at 10^-5 M incubated for 48 hrs by sulforhodamine B assay; summary of the method: as §2
[21] = tested on: SF-295; assay: Growth inhibition of human SF295 cells at 10^-5 M incubated for 48 hrs by sulforhodamine B assay; summary of the method: as §2
[22] = tested on: SK-OV-3; assay: Growth inhibition of human SKOV3 cells at 10^-5 M incubated for 48 hrs by sulforhodamine B assay; summary of the method: as §2
[23] = tested on: OVCAR-8; assay: Growth inhibition of human OVCAR8 cells at 10^-5 M incubated for 48 hrs by sulforhodamine B assay; summary of the method: as §2
[24] = tested on: SN12C; assay: Growth inhibition of human SN12C cells at 10^-5 M incubated for 48 hrs by sulforhodamine B assay; summary of the method: as §2
[25] = tested on: SNB-19; assay: Growth inhibition of human SNB19 cells at 10^-5 M incubated for 48 hrs by sulforhodamine B assay; summary of the method: as §2
[26] = tested on: ACHN; assay: Growth inhibition of human ACHN cells at 10^-5 M incubated for 48 hrs by sulforhodamine B assay; summary of the method: as §2
[27] = tested on: HT-29; assay: Growth inhibition of human HT-29 cells at 10^-5 M incubated for 48 hrs by sulforhodamine B assay; summary of the method: as §2
[28] = tested on: RPMI-8226; assay: Growth inhibition of human RPMI8226 cells at 10^-5 M incubated for 48 hrs by sulforhodamine B assay; summary of the method: as §2
[29] = tested on: SF-268; assay: Growth inhibition of human SF268 cells at 10^-5 M incubated for 48 hrs by sulforhodamine B assay; summary of the method: as §2
[30] = tested on: RXF 393; assay: Growth inhibition of human RXF393 cells at 10^-5 M incubated for 48 hrs by sulforhodamine B assay; summary of the method: as §2
[31] = tested on: MDA-MB-231; assay: Growth inhibition of human MDA-MB-231 cells at 10^-5 M incubated for 48 hrs by sulforhodamine B assay; summary of the method: as §2
[32] = tested on: NCI/ADR-RES; assay: Growth inhibition of human NCI/ADR-RES cells at 10^-5 M incubated for 48 hrs by sulforhodamine B assay; summary of the method: as §2
[33] = tested on: HCC 2998; assay: Growth inhibition of human HCC2998 cells at 10^-5 M incubated for 48 hrs by sulforhodamine B assay; summary of the method: as §2
[34] = tested on: SK-MEL-5; assay: Growth inhibition of human SK-MEL-5 cells at 10^-5 M incubated for 48 hrs by sulforhodamine B assay; summary of the method: as §2
[35] = tested on: A498; assay: Growth inhibition of human A498 cells at 10^-5 M incubated for 48 hrs by sulforhodamine B assay; summary of the method: as §2
[36] = tested on: IGROV-1; assay: Growth inhibition of human IGROV1 cells at 10^-5 M incubated for 48 hrs by sulforhodamine B assay; summary of the method: as §2
[37] = tested on: EKVX; assay: Growth inhibition of human EKVX cells at 10^-5 M incubated for 48 hrs by sulforhodamine B assay; summary of the method: as §2
[38] = tested on: MDA-MB-435; assay: Growth inhibition of human MDA-MB-435 cells at 10^-5 M incubated for 48 hrs by sulforhodamine B assay; summary of the method: as §2
[39] = tested on: HCT-15; assay: Growth inhibition of human HCT15 cells at 10^-5 M incubated for 48 hrs by sulforhodamine B assay; summary of the method: as §2
[40] = tested on: NCI-H226; assay: Growth inhibition of human NCI-H226 cells at 10^-5 M incubated for 48 hrs by sulforhodamine B assay; summary of the method: as §2
[41] = tested on: KM12; assay: Growth inhibition of human KM12 cells at 10^-5 M incubated for 48 hrs by sulforhodamine B assay; summary of the method: as §2
[42] = tested on: CCRF-CEM; assay: Growth inhibition of human CCRF-CEM cells at 10^-5 M incubated for 48 hrs by sulforhodamine B assay; summary of the method: as §2
[43] = tested on: OVCAR-5; assay: Growth inhibition of human OVCAR5 cells at 10^-5 M incubated for 48 hrs by sulforhodamine B assay; summary of the method: as §2
[44] = tested on: MCF7; assay: Growth inhibition of human MCF7 cells at 10^-5 M incubated for 48 hrs by sulforhodamine B assay; summary of the method: as §2
[45] = tested on: TK-10; assay: Growth inhibition of human TK10 cells at 10^-5 M incubated for 48 hrs by sulforhodamine B assay; summary of the method: as §1
[46] = tested on: SR; assay: Growth inhibition of human SR cells at 10^-5 M incubated for 48 hrs by sulforhodamine B assay; summary of the method: as §2
[47] = tested on: OVCAR-3; assay: Growth inhibition of human OVCAR3 cells at 10^-5 M incubated for 48 hrs by sulforhodamine B assay; summary of the method: as §2
[48] = tested on: UO-31; assay: Growth inhibition of human UO31 cells at 10^-5 M incubated for 48 hrs by sulforhodamine B assay; summary of the method: as §1
[49] = tested on: BT-549; assay: Growth inhibition of human BT549 cells at 10^-5 M incubated for 48 hrs by sulforhodamine B assay; summary of the method: as §2
[50] = tested on: DU-145; assay: Growth inhibition of human DU145 cells at 10^-5 M incubated for 48 hrs by sulforhodamine B assay; summary of the method: as §2
[51] = tested on: LOX IMVI; assay: Growth inhibition of human LOXIMVI cells at 10^-5 M incubated for 48 hrs by sulforhodamine B assay; summary of the method: as §2
[52] = tested on: SW-620; assay: Growth inhibition of human SW620 cells at 10^-5 M incubated for 48 hrs by sulforhodamine B assay; summary of the method: as §1
[53] = tested on: OVCAR-4; assay: Growth inhibition of human OVCAR4 cells at 10^-5 M incubated for 48 hrs by sulforhodamine B assay; summary of the method: as §2
[54] = tested on: MOLT-4; assay: Growth inhibition of human MOLT4 cells at 10^-5 M incubated for 48 hrs by sulforhodamine B assay; summary of the method: as §2
[55] = tested on: SNB-75; assay: Growth inhibition of human SNB75 cells at 10^-5 M incubated for 48 hrs by sulforhodamine B assay; summary of the method: as §2
[56] = tested on: SK-MEL-2; assay: Growth inhibition of human SK-MEL-2 cells at 10^-5 M incubated for 48 hrs by sulforhodamine B assay; summary of the method: as §2
[57] = tested on: A549; assay: Growth inhibition of human A549/ATCC cells at 10^-5 M incubated for 48 hrs by sulforhodamine B assay; summary of the method: as §2
[58] = tested on: NCI-H460; assay: Growth inhibition of human NCI-H460 cells at 10^-5 M incubated for 48 hrs by sulforhodamine B assay; summary of the method: as §2

Measured: growth inhibition (GI)

CC[C@H](C)C(=O)O[C@@H]1[C@@H]2[C@@H](OC(=O)[C@@H](C)CC)[C@@]34O[C@]2(O)[C@@](C)([C@@H](CC(=O)OC)C1(C)C)[C@H]3CC[C@]1(C)C4=CC(=O)O[C@H]1C1=CC(O)OC1=O (stereo partly specified)
inactive: all assays above

CC[C@H](C)C(=O)O[C@@H]1[C@H]2[C@@H](OC(=O)C(C)C)C(C)(C)[C@H](CC(=O)OC)[C@@]3(C)[C@H]4CC[C@]5(C)C(=CC(=O)O[C@H]5C5=CC(O)OC5=O)[C@@]14O[C@@]23O (stereo partly specified)
inactive: all assays above
